{"data": "Assay results gathered from unrelated publications", "target": "Mu-type opioid receptor (Oprm1, Rattus norvegicus, UniProt P33535)", "note": "Protocols differ between the studies behind these lines."}
{"Compound": "Cc1cc(O)cc(C)c1C[C@H](N)C(=O)N1CCc2ccc(Cc3cccc(N)c3)cc2C1", "assay": "ligand displacement, radioligand", "conditions": "cell membranes", "Ki [nM]": 9.7}
{"Compound": "Cc1cc(O)cc(C)c1C[C@H](N)C(=O)N1Cc2ccccc2CC1C(=O)NCC(=O)NC(Cc1ccc(Cl)cc1)C(=O)N(C)CCC[C@@]1(c2ccc(F)cc2)OCc2cc(C#N)ccc21 (stereo in doubt)", "assay": "cell-free assay", "Ki [nM]": 35}
{"Compound": "NC(N)=Nc1ccc2[nH]c3c(c2c1)C[C@@]1(O)[C@H]2Cc4ccc(O)c5c4[C@@]1(CCN2CC1CC1)[C@H]3O5", "assay": "ligand displacement, radioligand", "conditions": "cell membranes", "Ki [nM]": 9.04}
{"Compound": "Oc1cccc([C@]23CCC[C@H]([C@H]2O)N(CC=Cc2ccccc2)CC3)c1", "assay": "ligand displacement, radioligand", "Ki [nM]": 0.74}
{"Compound": "Cc1ccccc1Cc1ccc2c(c1)CN(C(=O)[C@@H](N)Cc1c(C)cc(O)cc1C)CC2", "assay": "ligand displacement, radioligand", "conditions": "cell membranes", "Ki [nM]": 2.5}
{"Compound": "C[C@@H](NC(=O)[C@@H](N)Cc1ccc(O)cc1)C(=O)NCC(=O)N[C@@H](Cc1ccccc1)C(=O)N(C)CCC[C@@]1(c2ccc(F)cc2)OCc2cc(C#N)ccc21", "assay": "cell-free assay", "Ki [nM]": 88}
{"Compound": "N=C(N)NCCC[C@@H]1NC(=O)[C@H](Cc2ccc(O)cc2)NC(=O)[C@@H](CCCCN)NC(=O)[C@@H](Cc2ccccc2)NC1=O", "assay": "ligand displacement, radioligand", "conditions": "cell membranes", "Ki [nM]": 171}
{"Compound": "Cc1cc(C)c(C[C@H](NC(=O)[C@@H](CCCNC(=N)N)NC(=O)[C@@H](N)Cc2c(C)cc(O)cc2C)C(=O)N[C@@H](CCCCN)C(N)=O)c(C)c1", "assay": "ligand displacement, radioligand", "conditions": "cell membranes", "Ki [nM]": 0.158}
{"Compound": "Cc1cc(O)cc(C)c1C[C@H](N)C(=O)N[C@H](C)C(=O)NCC(=O)N[C@@H](Cc1ccc(Cl)cc1)C(=O)N(C)CCC[C@@]1(c2ccc(F)cc2)OCc2cc(C#N)ccc21", "assay": "cell-free assay", "Ki [nM]": 12}
{"Compound": "C[C@@H](NC(=O)[C@@H](N)Cc1ccc(O)cc1)C(=O)NCC(=O)N[C@H](CC(=O)NNC(=O)C[C@H](Cc1ccccc1)NC(=O)CNC(=O)[C@@H](C)NC(=O)[C@@H](N)Cc1ccc(O)cc1)Cc1ccccc1", "assay": "ligand displacement, radioligand", "Ki [nM]": 1.1}
{"Compound": "Cc1cc(O)cc(C)c1C[C@H](N)C(=O)N1CCc2ccc(Cc3ccc([N+](=O)[O-])cc3)cc2C1", "assay": "ligand displacement, radioligand", "conditions": "cell membranes", "Ki [nM]": 2.6}
{"Compound": "Cc1cc(O)cc(C)c1C[C@H](C)C(=O)N[C@@H]1C/C=C/CC[C@@H](C(N)=O)NC(=O)[C@H](Cc2ccccc2)NC(=O)[C@H](Cc2ccccc2)NC1=O", "assay": "ligand displacement, radioligand", "conditions": "cell membranes", "Ki [nM]": 323}
{"Compound": "Cc1cc(O)cc(C)c1C[C@H](N)C(=O)N1CCc2ccc(Cc3ccccc3[N+](=O)[O-])cc2C1", "assay": "ligand displacement, radioligand", "conditions": "cell membranes", "Ki [nM]": 10}
{"Compound": "CCc1cccc(C)c1C[C@H](NC(=O)[C@@H](CCCNC(=N)N)NC(=O)[C@@H](N)Cc1c(C)cc(O)cc1C)C(=O)N[C@@H](CCCCN)C(N)=O", "assay": "ligand displacement, radioligand", "conditions": "cell membranes", "Ki [nM]": 0.0958}
